Results from paper PMC6686180 (Biochemistry, 2018).
Where two headings read alike, the source gives them in different places. Blank lines part the entries; values can stand above or below the molecule they belong to. Ends that are not written are not given here. * marks the point of attachment. 5FAM = O=C1OC2(c3ccc(O)cc3Oc3cc(O)ccc32)c2ccc(C(=O)*)cc21

Assays:
[1] = target: biotinylated SmgGDS-607 (human) (UniProt P52306); test: BLI
[2] = target: biotinylated SmgGDS-607 (human) (UniProt P52306); test: BLI; remark: listed apart in the source
[3] = system: GGTase-I; conditions: cited from earlier work
[4] = system: SmgGDS-607; conditions: non-farnesylated versus farnesylated RhoA; cited from earlier work
[5] = system: SmgGDS; conditions: cells, cited from earlier work
[6] = system: FTase; conditions: addition of GDP or GTPγS; cited from earlier work
[7] = target: T1, GGTase-I (Rattus norvegicus, UniProt P53610+Q04631); test: Radiolabel prenylation assay: GGTase-I-catalyzed geranylgeranylation of RhoA; assay type: biochemical; conditions: for effect of nucleotide on initial rate of RhoA geranylgeranylation / effect of nucleotide on endpoint level of incorporated isoprenoid: 25 μM GTP or GDP, RhoA 1.3 μM, GGTase-I 5 nM, without SmgGDS; for effect of nucleotide on initial rate of RhoA geranylgeranylation: 3H-GGPP 9 μM; for effect of nucleotide on endpoint level of incorporated isoprenoid: incubation 2 hr
[8] = target: FTase; conditions: FTase binding; cited from earlier work
[9] = system: RhoA; test: Radiolabel prenylation assay of RhoA with SmgGDS-607; assay type: biochemical, human
[10] = target: RhoA 13mer (5-fam-…) (human); test: fluorescence polarisation
[11] = target: RhoA CaaX only peptide (5fam-GCLVL) (human); test: fluorescence polarisation
[12] = target: geranylgeranylated RhoA 13mer peptide (human); test: fluorescence polarisation
[13] = target: T1, GGTase-I; test: Peptide prenylation assay; assay type: biochemical; conditions: GGTase-I 10 nM; for effect on GGTase-I activity with peptide substrate: 5 μM SmgGDS, dansyl-GCLVL, saturating GGPP (10 μM)
Procedure, shortened: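 GGTase-I (10 nM) and 10 μM GGPP were incubated at 30°C with varied dansyl-GCLVL (RhoA CaaX peptide), with or without SmgGDS (5 μM final) or GDP/GTP (30 μM final). Prenylation-dependent fluorescence (ex 340/em 520 nm) was read every 40 s for 2 h. Initial slopes were converted to velocity, and kcat and KM came from Michaelis-Menten fits of V/E.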

[14] = target: RhoA; conditions: read-out: Kd of RhoA for GTPγS; with Mg^2+; cited from earlier work
[15] = target: T2, SmgGDS-558 (human, UniProt P52306-2 1-558); test: fluorescence polarisation
T2 sequence (looked up): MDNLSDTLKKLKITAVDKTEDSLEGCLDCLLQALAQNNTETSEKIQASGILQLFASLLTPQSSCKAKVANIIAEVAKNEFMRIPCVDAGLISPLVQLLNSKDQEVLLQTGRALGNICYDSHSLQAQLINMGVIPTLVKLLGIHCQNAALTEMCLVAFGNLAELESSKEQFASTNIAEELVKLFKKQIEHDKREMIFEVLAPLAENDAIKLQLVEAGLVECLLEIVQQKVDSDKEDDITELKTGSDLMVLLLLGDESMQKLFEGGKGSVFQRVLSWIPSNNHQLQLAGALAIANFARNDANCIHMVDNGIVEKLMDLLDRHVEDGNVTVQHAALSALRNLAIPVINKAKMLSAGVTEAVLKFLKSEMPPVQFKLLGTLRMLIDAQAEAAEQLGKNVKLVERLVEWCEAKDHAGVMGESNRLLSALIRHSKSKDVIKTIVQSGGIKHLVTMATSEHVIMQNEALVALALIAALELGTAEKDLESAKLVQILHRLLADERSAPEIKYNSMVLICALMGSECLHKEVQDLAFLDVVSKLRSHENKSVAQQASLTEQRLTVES

[16] = target: RhoA (human); test: inhibition of radiolabel prenylation
[17] = Buffer (no additive), GGPP 10 μM, 30°C, fluorescence

T1 sequence (P53610 whole entry, one chain of several): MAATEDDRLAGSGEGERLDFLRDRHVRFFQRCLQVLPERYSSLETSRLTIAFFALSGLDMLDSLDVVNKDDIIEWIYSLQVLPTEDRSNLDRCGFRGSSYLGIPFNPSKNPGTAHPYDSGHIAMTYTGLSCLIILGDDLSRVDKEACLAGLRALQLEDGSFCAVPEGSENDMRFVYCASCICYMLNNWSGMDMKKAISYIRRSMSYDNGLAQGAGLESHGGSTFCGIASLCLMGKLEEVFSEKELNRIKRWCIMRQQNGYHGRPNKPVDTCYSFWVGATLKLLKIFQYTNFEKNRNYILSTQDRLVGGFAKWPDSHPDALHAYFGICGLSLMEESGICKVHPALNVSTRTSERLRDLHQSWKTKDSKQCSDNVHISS

Molecule: CC(C)=CCC/C(C)=C/CC/C(C)=C/CC/C(C)=C/COP(=O)(O)OP(=O)(O)O [GGPP, geranylgeranyl pyrophosphate]
Km ([3]; GGTase-I KM for GGPP): 3 nM

Molecule: non-farnesylated RhoA: non-farnesylated RhoA of the recent structural study
affinity for SmgGDS-607 [4]: had higher affinity for SmgGDS-607 than farnesylated RhoA

Molecule: RhoA G14V: constitutively active mutant, predominantly bound to GTP
co-immunoprecipitation of SmgGDS [5]: did not co-immunoprecipitate detectable amounts of SmgGDS

Molecule: Nc1nc2c(ncn2[C@@H]2O[C@H](COP(=O)(O)OP(=O)(O)O)[C@@H](O)[C@H]2O)c(=O)[nH]1 [GDP]
FTase activity for farnesylation of H-Ras [6]: unaffected | effect of GDP on GGTase-I activity for RhoA ([7]; 20 μM GDP without SmgGDS-607, RhoA 3 μM, GGTase-I 10 nM, 3H-GGPP 1.8 μM, 4 min): does not affect GGTase-I activity for RhoA | effect of nucleotide on initial rate of RhoA geranylgeranylation [7]: No difference was observed | effect of nucleotide on endpoint level of incorporated isoprenoid [7]: no significant difference

Molecule: GCVLS
Kd [8]: 58 nM

Molecule: dansyl-GCVLL
kcat ([3]; peptide substrate dansyl-GCVLL): 0.051 s⁻¹

Molecule: Nc1nc2c(ncn2[C@@H]2O[C@H](COP(=O)(O)OP(=O)(O)OP(=O)(O)O)[C@@H](O)[C@H]2O)c(=O)[nH]1 [GTP]
effect of nucleotide on initial rate of RhoA geranylgeranylation [7]: No difference was observed | effect of nucleotide on endpoint level of incorporated isoprenoid [7]: no significant difference | restoration of RhoA geranylgeranylation at saturating GTP ([9]; 5 μM SmgGDS-607, versus level in absence of SmgGDS-607, RhoA 3 μM): do not restore RhoA geranylgeranylation to the level observed in the absence of SmgGDS-607 | concentration of GTP required to reach saturating RhoA geranylgeranylation ([9]; in the presence of 5 μM SmgGDS-607, RhoA 3 μM, GGTase-I 10 nM, 3H-GGPP 1.8 μM, 4 min): ~ 3 μM

Molecule: Nc1nc2c(ncn2[C@@H]2O[C@H](COP(=O)(O)OP(=O)(O)OP(O)(O)=S)[C@@H](O)[C@H]2O)c(=O)[nH]1 [GTPγS]
Kd [14]: 160 nM

Molecule: RhoA T19N: dominant negative mutant of RhoA, predominantly nucleotide-free in cells
co-immunoprecipitation of SmgGDS-607 ([5]; versus wildtype RhoA): co-immunoprecipitates greater amounts of SmgGDS-607 than wildtype RhoA

Next, values leading:

Kd [1]: 249 nM | Kd [2]: 77 nM
Molecule: RhoA (natural protein)

Kd [10]: 56 nM | Kd [11]: 2200 nM
Molecule: protein geranylgeranyltransferase I (from UniProt Q04631 1-377) (complex)

Kd [10]: 1900 nM | Kd [12]: > 16 µM
Molecule: SmgGDS-607 (from UniProt P52306-1 1-607) (natural protein)

Km [13, 17]: 1900 ± 800 nM | kcat [13, 17]: 0.046 ± 0.009 s⁻¹
Molecule: dansyl-GCLVL [dansyl GCLVL]

Kd [15]: > 40 µM
B1: RhoA CaaX only peptide (5fam-GCLVL) (peptide)
peptide: 5FAM-GCLVL

Ki [16]: 85 nM
B2: SmgGDS-607 (natural protein)
chain: MDNLSDTLKKLKITAVDKTEDSLEGCLDCLLQALAQNNTETSEKIQASGILQLFASLLTPQSSCKAKVANIIAEVAKNEFMRIPCVDAGLISPLVQLLNSKDQEVLLQTGRALGNICYDSHEGRSAVDQAGGAQIVIDHLRSLCSITDPANEKLLTVFCGMLMNYSNENDSLQAQLINMGVIPTLVKLLGIHCQNAALTEMCLVAFGNLAELESSKEQFASTNIAEELVKLFKKQIEHDKREMIFEVLAPLAENDAIKLQLVEAGLVECLLEIVQQKVDSDKEDDITELKTGSDLMVLLLLGDESMQKLFEGGKGSVFQRVLSWIPSNNHQLQLAGALAIANFARNDANCIHMVDNGIVEKLMDLLDRHVEDGNVTVQHAALSALRNLAIPVINKAKMLSAGVTEAVLKFLKSEMPPVQFKLLGTLRMLIDAQAEAAEQLGKNVKLVERLVEWCEAKDHAGVMGESNRLLSALIRHSKSKDVIKTIVQSGGIKHLVTMATSEHVIMQNEALVALALIAALELGTAEKDLESAKLVQILHRLLADERSAPEIKYNSMVLICALMGSECLHKEVQDLAFLDVVSKLRSHENKSVAQQASLTEQRLTVES

effect on GGTase-I activity with peptide substrate [13]: not significantly altered | inhibition of RhoA prenylation catalyzed by GGTase-I (overall statement) ([9]; in vitro radiolabel incorporation assay): completely inhibits RhoA prenylation
B3: SmgGDS-607: human SmgGDS 607-amino acid splice variant with one additional armadillo repeat (UniProt P52306–1) (protein)
chain: MDNLSDTLKKLKITAVDKTEDSLEGCLDCLLQALAQNNTETSEKIQASGILQLFASLLTPQSSCKAKVANIIAEVAKNEFMRIPCVDAGLISPLVQLLNSKDQEVLLQTGRALGNICYDSHEGRSAVDQAGGAQIVIDHLRSLCSITDPANEKLLTVFCGMLMNYSNENDSLQAQLINMGVIPTLVKLLGIHCQNAALTEMCLVAFGNLAELESSKEQFASTNIAEELVKLFKKQIEHDKREMIFEVLAPLAENDAIKLQLVEAGLVECLLEIVQQKVDSDKEDDITELKTGSDLMVLLLLGDESMQKLFEGGKGSVFQRVLSWIPSNNHQLQLAGALAIANFARNDANCIHMVDNGIVEKLMDLLDRHVEDGNVTVQHAALSALRNLAIPVINKAKMLSAGVTEAVLKFLKSEMPPVQFKLLGTLRMLIDAQAEAAEQLGKNVKLVERLVEWCEAKDHAGVMGESNRLLSALIRHSKSKDVIKTIVQSGGIKHLVTMATSEHVIMQNEALVALALIAALELGTAEKDLESAKLVQILHRLLADERSAPEIKYNSMVLICALMGSECLHKEVQDLAFLDVVSKLRSHENKSVAQQASLTEQRLTVES
modifications: left off: His6-tev, end not stated, state not stated

effect on GGTase-I activity with peptide substrate [13]: not significantly altered
B4: SmgGDS-558: human SmgGDS 558-amino acid splice variant with 12 armadillo repeats (UniProt P52306–2) (protein)
chain: MDNLSDTLKKLKITAVDKTEDSLEGCLDCLLQALAQNNTETSEKIQASGILQLFASLLTPQSSCKAKVANIIAEVAKNEFMRIPCVDAGLISPLVQLLNSKDQEVLLQTGRALGNICYDSHSLQAQLINMGVIPTLVKLLGIHCQNAALTEMCLVAFGNLAELESSKEQFASTNIAEELVKLFKKQIEHDKREMIFEVLAPLAENDAIKLQLVEAGLVECLLEIVQQKVDSDKEDDITELKTGSDLMVLLLLGDESMQKLFEGGKGSVFQRVLSWIPSNNHQLQLAGALAIANFARNDANCIHMVDNGIVEKLMDLLDRHVEDGNVTVQHAALSALRNLAIPVINKAKMLSAGVTEAVLKFLKSEMPPVQFKLLGTLRMLIDAQAEAAEQLGKNVKLVERLVEWCEAKDHAGVMGESNRLLSALIRHSKSKDVIKTIVQSGGIKHLVTMATSEHVIMQNEALVALALIAALELGTAEKDLESAKLVQILHRLLADERSAPEIKYNSMVLICALMGSECLHKEVQDLAFLDVVSKLRSHENKSVAQQASLTEQRLTVES
modifications: left off: His6-tev, end not stated, state not stated
